The text below walks through data of PubChem BioAssay.

Calls of active or inactive are those of the source.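 How the source made its calls, unless noted: active means inhibition at or above 50% relative to wild type and mutant plate controls; inactive means inhibition below 50%.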

The nature of experiment [1]: inhibitors of TNFa-induced NFkB p65 translocation, primary screen, imaging, HUVEC, MLSMR starter and 10KST1 sets (AID 438;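 active means inhibition above 20% together with a positive visual image hit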;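 further: compound added about 3h40 before a 20 min TNFalpha stimulation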;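 on inhibition: signal is the nuclear over cytoplasmic p65 intensity ratio per well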). Particulars: HUVEC TNFa-induced p65 nuclear translocation; cell count: measured here: nuclei count (cytotoxicity indicator), at 2.08 µM; inhibition: at 2 µM, stronger effect = higher value, 0% TNFa-plus-vehicle, 100% no-TNFa wells.
A short description of experiment [2]: endothelial E-selectin expression blockers – imaging, HUVEC, immunofluorescence, MLSMR starter and 10KST1 sets, primary screen (AID 487;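 active means visually confirmed hit in the image check and inhibition above 20%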;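 on inhibition: signal is fraction of cell area covered by stained E-selectin grains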;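 on nuclei count: 100% = median nuclei count of all wells on the same plate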). Particulars: HUVEC TNFalpha-induced E-selectin immunofluorescence imaging, at 2 µM; inhibition: stronger effect = higher value; nuclei count: measured here: cell number, toxicity.
Experiment [3] is described as follows: Primary imaging screen for DUSP6 inhibitors that restore phospho-Erk in transfected HeLa cells, chemical complementation (AID 609;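 active means compounds giving at least 50% inhibition in the cell-based MKP-3 phosphatase rescue imaging test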;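 on inhibition: phospho-Erk level distribution per well compared with pooled transfected vehicle control wells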). The settings on record: HeLa MKP-3 transfected, phospho-Erk imaging KS statistic, at 10 µM, cells stimulated with TPA for 15 min.
Experiment [4] addresses Dual specificity protein phosphatase 6 (Homo sapiens) (UniProt Q16828). Described as above. The settings on record: HeLa MKP-3 transfected, phospho-Erk imaging KS statistic; at 10 µM; stronger effect = higher value; cells stimulated with TPA for 15 min.
In experiment [5] the target is Voltage-gated potassium channel subunit beta-2 (Rattus norvegicus) (UniProt P62483). The experiment in a line: inhibitors of rat Kvbeta2 reductase activity – biochemical, NADPH fluorescence, primary screen (AID 622;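 active means fluorescence slope higher than the sample average by over 3 SD, cut at about -0.22 in these data, passing the limit was not always enough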;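 further: slope of raw intensity against log time taken from 70 to 1610 s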). The settings on record: recombinant KvBeta, 4-cyanobenzaldehyde reduction, at 10 µM, stronger effect = higher value.
The target is the same in experiment [6]. The experiment in a line: enhancers of rat Kvbeta2 NADPH turnover – biochemical, NADPH fluorescence, primary screen (AID 623;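 active means NADPH fluorescence slope more negative than the mean of all samples by about 3 SD, 99.7% confidence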;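 further: fluorescence intensity change per second fitted from 20 to 320 s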). The settings on record: Recombinant KvBeta, NADPH fluorescence decrease slope, 10 min; at 10 µM; stronger effect = lower value.
The target in experiment [7] is Muscarinic acetylcholine receptor M4 (Homo sapiens) (UniProt P08173). The experiment in a line: M4-linked GIRK flux change, two-sided – cell-based, HEK293 M4/GIRK, thallium flux, BTC-AM, M4 allosteric agonist project, primary screen (AID 625;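 active means fluorescence slope after compound addition differing from the mean of all tested samples at 99.7% confidence, mostly higher but some lower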;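 further: thallium influx through GIRK channels coupled to M4 in HEK293 cells with BTC-AM dye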). Particulars: at 10 µM, actives lie on both sides. Put shortly: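 Material: HEK293 cells with M4 receptor and GIRK channels; Times: cells overnight at 37 °C, BTC-AM loading 1 h, reads 2 min total; Technique: kinetic BTC-AM fluorescence sampled at 1 Hz, 10 s pre-addition baseline; Read-out basis: slope over 15–24 s of trace normalized to starting intensity; Controls: carbachol positive, DMSO negative.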

Experiment [8] can be described thus: inhibitors of larval lipid processing in zebrafish, primary screen, whole organism, PED6 fluorescence, gall bladder and intestine (AID 686;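 active means a full or partial loss of lipid-probe fluorescence in the fish gall bladder, intestine or both, judged by eye; inactive means no fluorescence loss, or compound toxic to the fish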;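 further: larvae 5 to 7 days old with five fish per well; signal comes from phospholipase A2 cleavage of quenched PED6 carried via bile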). Particulars: Zebrafish larvae PED6 lipid processing, fluorescence scoring; screened at 20 µM (by protocol). Put shortly:
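Incubation: overnight exposure of larvae to compound plus PED6 / Test system: live zebrafish larvae aged 5-7 days, whole organism / Amount: 5 larvae per well / Read-out basis: visual per-well fluorescence inhibition score / Signal: visual fluorescence microscopy scoring of gall bladder, gut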

The nature of experiment [9]: loss of swimming-algae plug formation – whole organism, Chlamydomonas reinhardtii, WT vs cilia-less mutant, absorbance, 96-well, primary screen (AID 463189).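 Further: 0% = wild type cc124 cells in DMSO and 100% = ciliumless bld1 mutant cells.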 Particulars: Chlamydomonas reinhardtii gravitaxis, OD600 absorbance, 2 days; at 10 µM; stronger effect = higher value.
[10] abbreviates: measured here: cell density z-score.
Where [11] appears, read: measured here: nuclear c-Myc green intensity z-score.
Where [12] appears, read: measured here: nuclear pErk red intensity z-score, stronger effect = higher value.

Sequence of Voltage-gated potassium channel subunit beta-2 (Rattus norvegicus) (P62483 whole entry, looked up): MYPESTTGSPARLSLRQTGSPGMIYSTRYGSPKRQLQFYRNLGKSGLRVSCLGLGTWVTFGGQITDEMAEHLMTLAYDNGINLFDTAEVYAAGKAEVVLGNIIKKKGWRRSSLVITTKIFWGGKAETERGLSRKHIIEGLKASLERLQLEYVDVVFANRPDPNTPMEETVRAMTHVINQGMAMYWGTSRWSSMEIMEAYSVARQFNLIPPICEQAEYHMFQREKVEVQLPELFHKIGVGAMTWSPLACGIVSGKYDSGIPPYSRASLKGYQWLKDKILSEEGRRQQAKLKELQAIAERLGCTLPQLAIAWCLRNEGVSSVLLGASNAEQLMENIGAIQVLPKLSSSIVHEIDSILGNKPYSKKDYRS
Sequence of Dual specificity protein phosphatase 6 (Homo sapiens) (Q16828 whole entry, looked up): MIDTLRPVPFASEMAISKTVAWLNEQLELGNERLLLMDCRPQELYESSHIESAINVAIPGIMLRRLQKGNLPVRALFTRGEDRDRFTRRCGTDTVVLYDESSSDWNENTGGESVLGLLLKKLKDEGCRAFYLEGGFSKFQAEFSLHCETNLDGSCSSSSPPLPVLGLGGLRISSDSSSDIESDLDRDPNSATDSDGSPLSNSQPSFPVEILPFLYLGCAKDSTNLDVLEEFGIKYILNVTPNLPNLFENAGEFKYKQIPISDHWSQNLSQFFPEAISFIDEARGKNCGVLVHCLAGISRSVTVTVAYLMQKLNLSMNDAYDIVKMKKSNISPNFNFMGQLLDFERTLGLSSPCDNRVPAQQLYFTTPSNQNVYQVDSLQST
Sequence of Muscarinic acetylcholine receptor M4 (Homo sapiens) (P08173 whole entry, looked up): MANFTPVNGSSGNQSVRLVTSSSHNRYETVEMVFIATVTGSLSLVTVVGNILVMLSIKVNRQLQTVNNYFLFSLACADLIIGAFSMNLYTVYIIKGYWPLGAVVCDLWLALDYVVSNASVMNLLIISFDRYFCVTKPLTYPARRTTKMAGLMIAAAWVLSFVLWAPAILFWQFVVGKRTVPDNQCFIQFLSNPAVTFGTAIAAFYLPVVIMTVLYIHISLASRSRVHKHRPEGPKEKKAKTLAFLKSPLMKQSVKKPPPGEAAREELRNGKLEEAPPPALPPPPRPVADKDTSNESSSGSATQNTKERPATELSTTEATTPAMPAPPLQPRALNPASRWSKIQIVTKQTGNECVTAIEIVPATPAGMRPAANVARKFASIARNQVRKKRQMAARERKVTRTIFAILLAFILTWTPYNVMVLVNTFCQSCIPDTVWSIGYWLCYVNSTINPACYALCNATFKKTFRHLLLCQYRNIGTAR

For the molecule `Cc1cc(C)n(CC2CC(=O)N(c3cc(Cl)cc(Cl)c3)C2=O)n1` (centres undefined), the cell count in experiment [1] was determined as 656. Moreover, the inhibition was 50.4% (active) in [1], -80.7% (inactive) in experiment [2], -9.53% (inactive) in [4] and 10.7% (inactive) in experiment [9]. The nuclei count in [2] was 103%. Further, the z-score in [3] (setting [10]) was -0.905; in [3] (setting [11]) it was 0.888; in experiment [3] (setting [12]), -1.76. Besides, the values for the fluorescence slope in [5] and in experiment [7] were -0.548 (inactive) and 0.00628 (inactive), respectively. Also, the NADPH fluorescence slope in experiment [6] is -7.9e-05 (inactive). Further, the call in experiment [8] was inactive.

In the case of `CN1Cc2c(N3CCOCC3)nc(SCc3ccccc3)c(C#N)c2CC1(C)C`, in experiment [1], the cell count was found to be 524. Further, the inhibition was -3.1% (inactive) in [1], -101% (inactive) in [2], -0.584% (inactive) in experiment [4] and 17.9% (inactive) in experiment [9]. In addition, in experiment [2], the nuclei count was determined as 134%. The z-score in experiment [3] (setting [10]) was -1.78; in [3] (setting [11]), -0.223; in experiment [3] (setting [12]), -1.03. Besides, the fluorescence slope in [5] is -0.496 (inactive); in experiment [7], 0.00495 (inactive). Also, the NADPH fluorescence slope in [6] was -7.5e-06 (inactive). In [8], the result was inactive.

Turning to `COCC(C)Nc1ncnc2c1cnn2-c1ccc(Cl)cc1` (centres undefined), in experiment [1], the cell count was 607. The inhibition in [1] is -19.2% (inactive); in [2], -34.4% (inactive); in [4], 3.42% (inactive); in experiment [9] it was 18.7% (inactive). In addition, in experiment [2], the nuclei count amounted to 170%. Also, the z-score in experiment [3] (setting [10]) is 1.51; in experiment [3] (setting [11]), -0.865; in experiment [3] (setting [12]), 0.282. For the same molecule, the fluorescence slope in experiment [5] was -0.398 (inactive); in [7] it was 0.00516 (inactive). The NADPH fluorescence slope in experiment [6] is -1.2e-05 (inactive). Further, the call in experiment [8] was inactive.

`CC1(C)Cc2c(C#N)c(N3CCN(C(=O)c4ccco4)CC3)nc(Cc3ccccc3)c2CO1`: in experiment [1], the cell count is 541. The inhibition in experiment [1] is -6.6% (inactive); in experiment [2] it was 2.1% (inactive); in experiment [4], 12.8% (inactive); in [9], 16.1% (inactive). Besides, in [2], the nuclei count is 97.1%. In addition, the figures for the z-score in experiment [3] (setting [10]), in [3] (setting [11]) and in [3] (setting [12]) were 1.26, -0.345 and -0.81, respectively. Also, the fluorescence slope in [5] is -0.499 (inactive); in [7], 0.00414 (inactive). Also, the NADPH fluorescence slope in [6] is 4.3e-05 (inactive). For the same molecule, the molecule was called inactive in [8].

Turning to `CC1(C)Cc2c(c(N3CCOCC3)nc3snc(Br)c23)CO1`, the cell count in experiment [1] amounted to 489. For the same molecule, the inhibition in experiment [1] was -4.5% (inactive); in experiment [2], -99.5% (inactive); in [4] it was 5.42% (inactive); in experiment [9], 2.33% (inactive). In [2], this molecule had a nuclei count of 130%. For the same molecule, the results for the z-score in experiment [3] (setting [10]), in experiment [3] (setting [11]) and in experiment [3] (setting [12]) were -1.77, 2.53 and -2.36, respectively. For the same molecule, the fluorescence slope in experiment [5] was -0.502 (inactive); in experiment [7], 0.00473 (inactive). Besides, the NADPH fluorescence slope in experiment [6] was -1.8e-05 (inactive). In addition, the molecule was classed as inactive in experiment [8].

As for `CCN(CC)CCCN1C(=O)C(=O)/C(=C(/O)c2ccc3c(c2)CC(C)O3)C1c1cccnc1` (centres undefined), the cell count in [1] stood at 574. The inhibition was -10.8% (inactive) in experiment [1], 68% (inactive) in experiment [2], 6.04% (inactive) in experiment [4] and 13.2% (inactive) in experiment [9]. The nuclei count in experiment [2] was found to be 83.2%. Besides, the z-score is -1.33 in [3] (setting [10]), 0.323 in experiment [3] (setting [11]) and 0.536 in experiment [3] (setting [12]). Further, the fluorescence slope in experiment [5] was -0.502 (inactive); in [7], 0.00627 (inactive). The NADPH fluorescence slope in [6] is -2.4e-05 (inactive). The result in [8] was inactive.

Take `COc1ccc(C2Nc3ccccc3C(=O)N2Cc2ccco2)cc1CN1C(=O)c2ccccc2C1=O` (centres undefined): the cell count in experiment [1] is 691. The inhibition in experiment [1] is -6.9% (inactive); in [2], 20.3% (inactive); in experiment [4], 9.07% (inactive); in experiment [9], 8.71% (inactive). In addition, the nuclei count in experiment [2] turned out to be 132%. Also, the z-score was 0.751 in experiment [3] (setting [10]), -1.72 in experiment [3] (setting [11]) and 0.41 in experiment [3] (setting [12]). Further, the fluorescence slope in [5] is -0.461 (inactive); in experiment [7], 0.00497 (inactive). In [6], the NADPH fluorescence slope is -4.4e-05 (inactive). The molecule was classed as inactive in experiment [8].

For `CSc1nc2sc3c(c2c2nncn12)CCC3`, the cell count in experiment [1] was determined as 595. The inhibition in [1] is -9.4% (inactive); in experiment [2] it was -93% (inactive); in [4], -13.3% (inactive); in experiment [9], 46.8% (inactive). Further, the nuclei count in [2] came out at 148%. The z-score was -0.00236 in [3] (setting [10]), -1.35 in [3] (setting [11]) and -0.539 in [3] (setting [12]). Further, the fluorescence slope in experiment [5] was -0.46 (inactive); in experiment [7], 0.00506 (inactive). In addition, in experiment [6], the NADPH fluorescence slope is -9.7e-05 (inactive). For the same molecule, in [8], the result was inactive.

Regarding `CCCCCCOc1ccc(N2C(=O)CC(N3CCN(C(=O)c4ccco4)CC3)C2=O)cc1` (centres undefined), the cell count in experiment [1] stood at 632. Besides, the inhibition was 8.2% (inactive) in experiment [1], -105% (inactive) in [2], 10.1% (inactive) in [4] and 5.01% (inactive) in [9]. In [2], this molecule displayed a nuclei count of 150%. Further, the z-score was 0.106 in [3] (setting [10]), -0.155 in experiment [3] (setting [11]) and -0.8 in [3] (setting [12]). The fluorescence slope in [5] is -0.487 (inactive); in experiment [7], 0.00531 (inactive). For the same molecule, the NADPH fluorescence slope in [6] is -3.5e-05 (inactive). Also, in [8], the result was inactive.

For the molecule `Cc1cc(=O)oc(C)c1C(=O)NCCC1=CCCCC1`, the cell count in experiment [1] was determined as 603. Moreover, the inhibition in experiment [1] was -7.1% (inactive); in experiment [2], -25.9% (inactive); in experiment [4] it was 1.63% (inactive); in [9], -3.01% (inactive). Also, the nuclei count in [2] amounted to 114%. Also, the z-score in [3] (setting [10]) was -1.14; in experiment [3] (setting [11]), 1.4; in experiment [3] (setting [12]) it was 1.29. For the same molecule, the fluorescence slope in [5] is -0.415 (inactive); in [7], 0.00474 (inactive). The NADPH fluorescence slope in [6] is -3.7e-05 (inactive). Further, the molecule was classed as inactive in [8].

For the molecule `CC(C)c1[nH]c(=O)c(C#N)c2c1CSC(C)(C)C2`, the cell count in experiment [1] came out at 507. The inhibition in experiment [1] was -14% (inactive); in experiment [2] it was 4% (inactive); in experiment [4] it was 5.35% (inactive); in [9], 14% (inactive). Also, in [2], the nuclei count is 89.3%. For the same molecule, the z-score is 0.147 in experiment [3] (setting [10]), 0.162 in [3] (setting [11]) and -0.0562 in [3] (setting [12]). Moreover, the fluorescence slope was -0.428 (inactive) in experiment [5] and 0.0036 (inactive) in experiment [7]. In experiment [6], the NADPH fluorescence slope is 3.3e-05 (inactive). The call in experiment [8] was inactive.

`CCC(=O)Nc1nc(C)c(Oc2ccccc2)c(=O)[nH]1`: in [1], the cell count is 696. Also, the inhibition in experiment [1] was -5.5% (inactive); in experiment [2], 34.5% (inactive); in experiment [4] it was -9.53% (inactive); in [9], 2.71% (inactive). The molecule also yielded a nuclei count in experiment [2] of 151%. Besides, the z-score is -0.359 in experiment [3] (setting [10]), -0.286 in [3] (setting [11]) and 0.522 in [3] (setting [12]). In addition, the fluorescence slope in [5] is -0.412 (inactive); in [7], 0.00483 (inactive). Besides, the NADPH fluorescence slope in [6] was -4.2e-05 (inactive). The molecule was classed as inactive in experiment [8].

Take `CCOC(=O)CNC(=O)CCCCCC(=O)NCC(=O)OCC`: the cell count in experiment [1] is 367. Also, the inhibition is -1.3% (inactive) in experiment [1], -27.8% (inactive) in experiment [2], 11.4% (inactive) in experiment [4] and 21.4% (inactive) in [9]. Also, the nuclei count in experiment [2] is 132%. In addition, the figures for the z-score in experiment [3] (setting [10]), in [3] (setting [11]) and in experiment [3] (setting [12]) were -0.497, 0.819 and 0.154, respectively. The fluorescence slope in experiment [5] was -0.431 (inactive); in experiment [7] it was 0.00362 (inactive). In addition, the NADPH fluorescence slope in experiment [6] is -9.3e-05 (inactive). In addition, the molecule was called inactive in experiment [8].
